Screening data (PubChem)
The list is not random: actives were taken first. Their share in the collection is about 1.9%.
LEDGF integ inh: blockers of LEDGF/p75-dependent integrase strand transfer – biochemical, TR-FRET, high throughput, primary screen; HIV-1 integrase (with human LEDGF/p75); AID 743269, 2014; actives 0.64% (n = 370,000); TR-FRET IN-LEDGF/p75 DNA integration, Eu/Cy5; inhibition, % at 3.7 µM;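 active = inhibition above the screen-wide mean plus 3 SD, cut at about 13% in these data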;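 also: signal is the Cy5 over europium emission ratio at 671 and 618 nm; 0% = plate median of compound wells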
TDP2 inh: human TDP2 enzyme inhibitors, primary screen, biochemical, epi absorbance, recombinant enzyme | T5PNP hydrolysis, p-nitrophenol absorbance 415 nm | inhibition, % at 12.8 µM | actives 0.34% (n = 370,000);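 active = inhibition above the mean of all tested compounds plus 3 SD, set per campaign, cut at about 25% in these data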;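 also: 0% = DMSO with enzyme and 100% = buffer with substrate but no TDP2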
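System – recombinant human TDP2 · Quantity – TDP2 enzyme at 120 nM final · Doses – single concentration, 12.8 µM nominal, with 1% DMSO · Incubation – 2 h at 37 °C · Measured by – epi absorbance of p-nitrophenol freed from T5PNP by hydrolysis · Read-out – % inhibition relative to enzyme-containing and enzyme-free wells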
DDE Tn7 FP inh: inhibitors of Tn7 peptide binding to fibrin DD(E), primary screen, biochemical, fluorescence polarization, human fibrin, Tn7 probe. Fibrinogen beta chain (Homo sapiens), P02675. FP displacement of FITC-Tn7 peptide from fibrin DD(E); 0% = median of compound wells per plate. inhibition, % at 8.3 µM. actives 0.13% (n = 370,000). AID 720508, 2013;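 active = inhibition above the mean of compounds falling within the control limits plus 3 SD of them, cut at about 14% in these data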;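 also: 0% = plate median of compound wells and 100% = 10 µM Aha-Tn7 peptide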
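assay system = human clot-derived fibrin DD(E) complex | quantity = Fibrin-DD(E) at 2 µM final | timing = 10 min preincubation, 3 h with tracer, room temperature | signal = fluorescence polarization | measure = percent inhibition | benchmarks = high control wells with 10 µM unlabelled Aha-Tn7 peptide (full inhibition) | replicates = singlicate testing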
DDE Tn6 FP inh: inhibitors of Tn6 peptide binding to fibrin DD(E), primary screen, biochemical, fluorescence polarization, human fibrin, Tn6 probe | actives 0.21% (n = 370,000) | inhibition, % at 8.3 µM | Fibrinogen beta chain (Homo sapiens), P02675 | Fibrin DD(E) TRITC-Tn6 fluorescence polarization displacement | AID 720509, 2013;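 active = inhibition above a per-campaign cutoff: mean of compounds within control limits plus 3 SD, cut at about 15% in these data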;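 also: 0% = median of all compound wells on the plate and 100% = blocking peptide control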
MBD2 inh: inhibitors of MBD2 binding to methylated DNA, primary screen, biochemical, TR-FRET, DNA-binding domain, human. Methyl-CpG-binding domain protein 2 (Homo sapiens), Q9UBB5. MBD2 binding to methylated oligonucleotide. inhibition, % at 4.4 µM. actives 0.31% (n = 370,000); in the data active = inhibition above about 13%
Target sequence (Q9UBB5 whole entry, looked up, the tested form may be a part): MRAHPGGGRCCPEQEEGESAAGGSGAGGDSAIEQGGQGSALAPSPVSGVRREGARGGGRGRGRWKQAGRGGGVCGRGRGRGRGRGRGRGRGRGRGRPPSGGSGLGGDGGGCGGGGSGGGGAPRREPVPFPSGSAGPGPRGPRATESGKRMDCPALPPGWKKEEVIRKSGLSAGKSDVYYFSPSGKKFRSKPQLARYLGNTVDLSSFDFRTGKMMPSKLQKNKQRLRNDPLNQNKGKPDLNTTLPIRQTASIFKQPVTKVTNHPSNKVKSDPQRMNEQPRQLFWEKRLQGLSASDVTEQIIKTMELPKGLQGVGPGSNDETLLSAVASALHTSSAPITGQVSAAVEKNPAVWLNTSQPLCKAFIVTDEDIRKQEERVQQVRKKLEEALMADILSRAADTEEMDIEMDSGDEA
UHRF1 binding: UHRF1 methylated DNA binding inhibitors, primary screen, counter-screen for MBD2 inhibitor project, biochemical, TR-FRET, human UHRF1, single concentration. UHRF1 binding to methylated oligo. AID 687016, 2013. actives 0.75% (n = 370,000). inhibition, % at 4.4 µM;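 also: UHRF1 SRA domain binding a hemimethylated CpG hairpin DNA probe; 0% = median of test compound wells and 100% = reference inhibitor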
UHRF1 ctr MBD2: UHRF1 methylated DNA binding inhibitors, counter-screen for MBD2 inhibitor project, biochemical, TR-FRET, human UHRF1. UHRF1 binding to methylated oligonucleotide. actives 25% (n = 1,000). shares compounds with MBD2 inh. AID 720530, 2013. inhibition, % at 4.4 µM;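 also: UHRF1 SRA domain binding a labeled hemimethylated CpG hairpin DNA; 0% = vehicle only and 100% = reference inhibitor with vehicle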
MBD2 confirm: inhibitors of MBD2 binding to methylated DNA, confirmation, biochemical, TR-FRET, DNA-binding domain, human. shares compounds with MBD2 inh. TR-FRET MBD2-DBD binding to methylated oligonucleotide. inhibition, % at 4.4 µM. actives 26% (n = 1,000). AID 720531, 2013; in the data active = inhibition above about 14%
Active calls of the source: *; / = not tested or not shown; ! = repeats disagree. Rule as the data show it, unless noted: active = inhibition above about 21%; inactive = the rest.

SMILES	LEDGF integ inh	TDP2 inh	DDE Tn7 FP inh	DDE Tn6 FP inh	MBD2 inh	UHRF1 binding	UHRF1 ctr MBD2	MBD2 confirm
CC(=O)N1CCc2cc(Br)c(S(=O)(=O)NCc3ccc(Cl)cc3)cc21	-3.0	8.2	3.4	-12.4	2.0	-2.0	/	/
COc1ccccc1COC(=O)c1cccc(S(=O)(=O)N2CCCC2)c1	3.1	6.0	-3.4	-3.6	-4.1	-3.2	/	/
CCn1c(SCC(=O)c2ccc(O)c(O)c2)nnc1-c1ccc(C)cc1	6.2	-8.4	0.9	8.6	15.1*	44.3*	13.8	5.3
Cc1ccc(S(=O)(=O)N2CCOCC2)cc1C(=O)OCC(=O)NCc1ccc2c(c1)OCO2	-2.7	4.7	4.0	-4.6	16.5*	33.0*	5.9	2.5
Cc1ccc(Oc2nc(CN3CCOCC3)nc3sc4c(c23)CCC(C)C4)cc1 (centres undefined)	2.8	8.4	-9.2	-5.7	13.7*	-0.9	9.4	3.7
Cc1cc(N/C(=C\C(=O)c2ccccc2)c2ccccc2)ccc1Br	1.6	1.7	-3.8	-2.8	-0.1	3.5	/	/
CCCN(C(=O)c1cc2c(s1)CCC2)c1c(N)n(Cc2ccccc2)c(=O)[nH]c1=O	3.8	16.0	2.9	-2.6	13.4*	11.1	13.9	17.7*
CC(C)CC1Nc2ncnc(N3CCOCC3)c2N(Cc2ccc(Cl)cc2)C1=O (centres undefined)	-1.0	6.4	-10.1	-0.7	20.6*!	23.6*!	1.7	0.8
O=C(COCc1ccccc1)N1CCC(Oc2cccnc2)CC1	-0.7	2.4	2.9	2.8	-0.4	0.3	/	/
Cc1onc(-c2ccccc2Cl)c1C(=O)N1CCC(Cc2ccccc2)CC1	0.5	-14.2	-0.6	-2.0	15.8*	29.4*	7.5	1.6
COC(=O)[C@]12C[C@H](CC(=O)NCCCCc3ccccc3)C(=O)N(Cc3ccccc3)C1=C[C@H](C1CCCC1)O[C@@H]2C	-2.7	-8.7	-0.8	5.4	-3.4	-0.3	/	/
O=C(c1cc(COc2ccc(F)cc2F)on1)N1CCCC(c2ccccc2)C1 (centres undefined)	4.9	-8.0	-4.1	-12.8	14.9*	24.6*	3.9	2.2
Cn1c(=O)c2c(ncn2CC2OCCO2)n(C)c1=O	-3.8	2.5	12.1	2.8	35.0*	1.3	7.6	1.6
COc1ccc(S(=O)(=O)NCC(=O)N(CC(=O)NCC2CCCO2)Cc2ccc(F)cc2)cc1 (centres undefined)	1.8	-6.6	5.3	-3.1	14.1*	-4.9	0.6	2.6
CC(C)NC(=O)CCCn1cc([N+](=O)[O-])cn1	6.8	-13.0	0.8	6.7	2.6	5.6	/	/
O=C(O)C1CCCCC1C(=O)Nc1cccc(Br)c1 (centres undefined)	5.2	-13.2	2.4	7.7	40.1*	67.0*	63.0*	40.9*
Nn1c(-c2ccc(O)cc2)nnc1-c1ccc(O)cc1	2.3	-11.4	5.1	5.1	22.8*	2.5	5.3	3.4
COc1ccc(-c2csc3ncnc(N4CCN(S(=O)(=O)c5cccc(Br)c5)CC4)c23)cc1	3.1	5.1	-0.5	-2.7	-2.5	-3.2	/	/
CC1(c2nnnn2Cc2ccccc2)CCC(=O)N1CCc1ccccc1F (centres undefined)	-3.1	-10.8	3.2	-0.5	15.1*	21.8*	13.0	6.3
O=C1N=C(N2CCN(c3ccccc3)CC2)S/C1=C\c1ccco1	-4.5	-3.5	0.7	-1.7	-2.1	-2.2	/	/
COc1ccc(OC)c(/C(O)=C/C(=O)C(=O)Nc2ccccc2OC)c1	-0.5	15.4	-1.6	10.1	14.7*	19.0	5.6	0.3
COc1cccc(N2CCN(CC(=O)NCc3ccc(F)cc3)CC2)c1	0.8	3.6	-4.9	-2.7	-1.8	0.5	/	/
Cc1ccc(OCC(=O)Nc2ccc(S(=O)(=O)Nc3ccccn3)cc2)cc1C	-0.3	4.5	-8.2	-1.3	-2.2	-7.6	/	/
COc1ccc(OC)c(NC(=O)COC(=O)c2cc3c(s2)CCC3)c1	6.8	-0.5	-2.9	2.4	18.6*	47.4*	40.3*	35.0*
CN(Cc1ccccc1N1CCCC1)C(=O)c1cc2cc(Cl)ccc2o1	4.2	-6.1	-3.8	-9.5	31.2*	1.2	10.9	6.6
SMILES	LEDGF integ inh	TDP2 inh	DDE Tn7 FP inh	DDE Tn6 FP inh	MBD2 inh	UHRF1 binding	UHRF1 ctr MBD2	MBD2 confirm
O=C(CC1C(=O)NCCN1C(=O)Nc1ccc(F)cc1F)Nc1cc(Cl)ccc1Cl (centres undefined)	-8.1	-8.4	5.3	15.0	5.6	-1.6	/	/
COc1ccc(Br)c(C(=O)Nc2nc3ccccc3[nH]2)c1	7.0	-15.8	-10.3	3.0	36.4*	2.0	10.1	2.2
Cc1ccc(N(C(=O)c2snc(C(N)=O)c2N)C(C(=O)NC2CCCC2)c2ccc(C)o2)cc1 (centres undefined)	4.6	2.0	-3.5	5.7	2.3	-2.9	/	/
CCOC(=O)c1c[nH]c(=S)n(-c2ccccc2)c1=O	-0.1	7.2	-5.6	-1.4	37.1*	-0.6	1.2	2.9
COc1ccc(/C=C(\C#N)C(=O)N2CCOCC2)cc1Br	-1.1	-4.6	-1.4	3.7	40.8*	0.7	4.5	1.8
O=C1C=C(c2ccoc2)N2CCC[C@H]2C1	-3.6	1.6	0.8	-0.5	35.9*	-4.9	8.6	1.3
Cc1ccc2c(c1)N(CC(=O)NC1CCCCC1C)C(=O)CO2 (centres undefined)	0.4	6.8	6.8	-5.1	2.3	-0.1	/	/
O=C(OCc1ccccc1)N1Cc2ccnnc2CC1c1ccccc1-c1ccc(C(F)(F)F)cc1 (centres undefined)	-7.0	-7.7	-5.3	-1.3	0.9	-1.6	/	/
O=C(Nc1ccc(F)cc1)OCc1cn(Cc2ccccc2F)nn1	-0.7	4.5	2.3	7.5	-2.3	2.1	/	/
Cc1ccc(Cn2cc(CN(C)S(=O)(=O)c3ccccc3Br)nn2)cc1	-4.4	-6.6	-5.5	-0.1	3.0	6.6	/	/
